The source made the active and inactive calls. The calls are words filed in the database; no cut-off is given here.
What was measured:
Plasmodium falciparum [1] = assay: Antimalarial activity against chloroquine/mefloquine-sensitive Plasmodium falciparum 3D7 infected-erythrocytes assessed as parasite growth inhibition after 48 to 54 hrs by SYBR green 1-based replication method; type: functional, organism-based
Procedure, shortened: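 Chloroquine- and mefloquine-sensitive 3D7 strain; growth inhibition measured with a SYBR Green I-based replication assay. IC50 reported as mean and standard deviation of three independent experiments.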

Plasmodium falciparum [2] = assay: Antimalarial activity against trophozoite stage of Plasmodium falciparum 3D7 infected-erythrocytes assessed as reduction in Leu efflux after 4 hrs by UPLC method; type: functional, organism-based; settings: 3D7, 4 h
Procedure, shortened: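 Trophozoite-stage 3D7-infected erythrocytes at 2% hematocrit and 10% parasitemia, cultured in medium lacking Leu and Val with D-norvaline as internal standard. Full concentration–response up to 1000 nM with a 4 h endpoint. Leu in the recovered conditioned medium quantified by UPLC (AccQ-Tag). Mean and standard deviation of three independent experiments.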

Plasmodium falciparum [3] = assay: Antimalarial activity against chloroquine-resistant, mefloquine-sensitive Plasmodium falciparum W2 assessed as parasite growth inhibition by [3H]hypoxanthine incorporation assay
Plasmodium falciparum [4] = assay: Antimalarial activity against trophozoite stage of Plasmodium falciparum 3D7 infected-erythrocytes assessed as inhibition of Leu efflux at 160 nM after 60 mins by UPLC method; type: functional; settings: 3D7, 4 h, in the assay text read “after 4 hrs” for “after 60 mins”
Procedure, shortened: (§1)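 Time course on 3D7-infected erythrocytes in medium lacking Leu and Val, with D-norvaline as internal standard. Exposure to 160 nM or DMSO, with conditioned medium sampled from 0 to 240 min. Leu in the medium measured by UPLC (AccQ-Tag), with a hyperbolic fit of the treated data. Points are the average of two technical replicates.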

Plasmodium falciparum [5] = assay: Antimalarial activity against mefloquine-sensitive Plasmodium falciparum 3D7 infected-erythrocytes assessed as parasite growth inhibition after 48 hrs by sandwich ELISA; type: functional; settings: 3D7, 48 h
Plasmodium falciparum [6] = assay: Antimalarial activity against trophozoite stage of Plasmodium falciparum 3D7 infected-erythrocytes assessed as reduction in Leu efflux at 160 nM after 120 mins by UPLC method; type: functional, organism-based; procedure, shortened: as §1

Row | SMILES | IC50 (Plasmodium falciparum [1]) | IC50 (Plasmodium falciparum [2]) | IC90 (Plasmodium falciparum [3]) | inhibition at 0.16 µM (Plasmodium falciparum [4]) | IC90 (Plasmodium falciparum [5]) | Activity (Plasmodium falciparum [6])
1 | CCCCN(CCCN)CC(O)c1cc(C(F)(F)F)nc2c(C(F)(F)F)cccc12 (stereo not given) | 49 nM | 180 nM | – | – | – | –
2 | C#CCNCC(O)c1cc(C(F)(F)F)nc2c(C(F)(F)F)cccc12 (stereo not given) | 110 nM | 140 nM | 1400 nM | – | – | –
3 | OC(CNCCc1ccccc1)c1cc(C(F)(F)F)nc2c(C(F)(F)F)cccc12 (stereo not given) | 8.5 nM | 13 nM | 11 nM | – | – | –
4 | OC(CNc1ccccc1)c1cc(C(F)(F)F)nc2c(C(F)(F)F)cccc12 (stereo not given) | 2000 nM | 2600 nM | 1200 nM | – | – | –
5 | CC(C)NCC(O)c1cc(C(F)(F)F)nc2c(C(F)(F)F)cccc12 (stereo not given) | 7.4 nM | 14 nM | 13 nM | – | – | –
6 | OC(CNC12CC3CC(CC(C3)C1)C2)c1cc(C(F)(F)F)nc2c(C(F)(F)F)cccc12 (stereo not given) | 5.9 nM | 15 nM | – | – | – | –
7 | CCOCC(O)c1cc(C(F)(F)F)nc2c(C(F)(F)F)cccc12 (stereo not given) | 22000 nM | 22000 nM | – | – | – | –
8 | CCCNCC(O)c1cc(C(F)(F)F)nc2c(C(F)(F)F)cccc12 (stereo not given) | 4.2 nM | 10 nM | 1 nM | – | – | –
9 | NCCCNCC(O)c1cc(C(F)(F)F)nc2c(C(F)(F)F)cccc12 (stereo not given) | 1600 nM | 5000 nM | – | – | – | –
10 | OC(CNC1CCCCC1)c1cc(C(F)(F)F)nc2c(C(F)(F)F)cccc12 (stereo not given) | 3.8 nM | 9.7 nM | 6 nM | – | – | –
11 | CC1(C)N=C(N)N=C(N)N1OCCCOc1cc(Cl)c(Cl)cc1Cl | – | > 1000 nM | – | – | – | –
12 | CCCN(CCC)CC(O)c1cc(C(F)(F)F)nc2c(C(F)(F)F)cccc12 (stereo not given) | 4.7 nM | 9.3 nM | – | – | – | –
13 | OC(CNCCC1CCCC1)c1cc(C(F)(F)F)nc2c(C(F)(F)F)cccc12 (stereo not given) | 120 nM | 210 nM | – | – | – | –
14 | CCCCNCC(O)c1cc(C(F)(F)F)nc2c(C(F)(F)F)cccc12 (stereo not given) | 4.9 nM | 9 nM | 5 nM | – | – | –
15 | O[C@@H](c1cc(C(F)(F)F)nc2c(C(F)(F)F)cccc12)[C@H]1CCCCN1 [(S,R)-MEFLOQUINE] | 9.1 nM | 22 nM | 16 nM | 70% | 146 nM | Active
16 | OCCNCC(O)c1cc(C(F)(F)F)nc2c(C(F)(F)F)cccc12 (stereo not given) | 340 nM | 500 nM | 710 nM | – | – | –
17 | CN(C)CCNCC(O)c1cc(C(F)(F)F)nc2c(C(F)(F)F)cccc12 (stereo not given) | 240 nM | 320 nM | 1300 nM | – | – | –
18 | CC(C)N(CC(O)c1cc(C(F)(F)F)nc2c(C(F)(F)F)cccc12)C(C)C (stereo not given) | 350 nM | 590 nM | 12 nM | – | – | –
19 | C#CCCN(CCCN)CC(O)c1cc(C(F)(F)F)nc2c(C(F)(F)F)cccc12 (stereo not given) | 140 nM | 360 nM | – | – | – | –
20 | O=C1C(O)=C([C@H]2CC[C@H](c3ccc(Cl)cc3)CC2)C(=O)c2ccccc21 [ATOVAQUONE] | 0.6 nM | > 1000 nM | – | – | – | –
21 | C#CCCNCC(O)c1cc(C(F)(F)F)nc2c(C(F)(F)F)cccc12 (stereo not given) | 34 nM | 51 nM | – | – | – | –
